The subject of data set [1] is HL-60. As to the kind of experiment: In vitro inhibition of human leukemic HL-60 cell growth in culture. The class given is functional, cell-based. Summed up: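 HL-60 cells were seeded at 5×10^4 cells/mL in RPMI 1640 with 10% heat-inactivated FBS, penicillin and streptomycin, at 37 °C in 5% CO2. Cells were exposed for 72 h to six or seven drug concentrations, run in duplicate. Viability was read by XTT-tetrazolium microculture absorbance, and IC50 was derived from median-effect plot analysis.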

Data set [2] concerns Mus musculus. As to the kind of experiment: […] anticancer activity against B6D2F-1 mice bearing Lewis Lung Carcinoma measured by the Average tumor vol after day 10 at an intraperitoneal dose of 6(mg/kg). The format is functional. The essentials:
(§1)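 Male B6D2F1 mice (8 weeks old, 20–25 g) received 4×10^6 Lewis lung carcinoma cells sc on day -2. Dosing was ip, QDx5, starting on day 1. Groups were 4 control mice and 3 mice per dose. Tumor size and average body-weight change were evaluated on days 7, 10 and 14. Tumor volume is expressed as the treated/control ratio.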

For data set [3], the system named is Mus musculus. Nature of the data set: […] anticancer activity against B6D2F-1 mice bearing Lewis Lung Carcinoma measured by the Average tumor vol after day 14 at an intraperitoneal dose of 3(mg/kg). The class given is functional. Summed up:
as §1

For data set [4], the system named is Mus musculus. Nature of the data set: […] anticancer activity against B6D2F-1 mice bearing P388 leukemia measured by the Average tumor vol after day 10 at an intravenous dose of 5(mg/kg). The format is functional.
Data set [5] concerns Mus musculus. Nature of the data set: […] anticancer activity against B6D2F-1 mice bearing P388 leukemia measured by the Average tumor vol after day 14 at an intravenous dose of 3(mg/kg). The class given is functional.
For data set [6], the system named is Mus musculus. Nature of the data set: […] anticancer activity against B6D2F-1 mice bearing Lewis Lung Carcinoma measured by the Average tumor vol after day 7 at an intraperitoneal dose of 3(mg/kg). The format is functional. The essentials:
as §1

Data set [7] concerns Mus musculus. Nature of the data set: […] anticancer activity against B6D2F-1 mice bearing Lewis Lung Carcinoma measured by the Average tumor vol after day 7 at an intraperitoneal dose of 6(mg/kg). The class given is functional. Summed up: as §1
The subject of data set [8] is Mus musculus. Nature of the data set: […] anticancer activity against B6D2F-1 mice bearing P388 leukemia measured by the increase in lifespan(%) at an intravenous dose of 10(mg/kg).. The class given is functional. The essentials:
(§2)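 Male B6D2F1 mice, 8 weeks old, 20–25 g. P388/0 ascites cells (0.2 mL, ascites:saline 1.10) were implanted iv on day 0, and the tumor grew in the liver. Drug was given iv by tail vein on days 1, 3, 5, 7 and 9 (Q2Dx5), with 4–5 mice per group. Survival time was scored as 8 a.m. (0.0), 1 p.m. (0.25) or 5 p.m. (0.5) deaths. %ILS was averaged against untreated controls, and toxic deaths were counted.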

Data set [9] deals with Mus musculus. As to the kind of experiment: […] anticancer activity against B6D2F-1 mice bearing P388 leukemia measured by the average weight change(g) after day 11 at an intravenous dose of 15(mg/kg). The class given is functional. Summed up:
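Male B6D2F1 mice (8 weeks old, 20–25 g) were implanted iv on day 0 with P388/0 ascites cells (0.2 mL; ascites:saline 1.10), which grew in the liver. Drug was given iv via the tail vein, Q2Dx5, on days 1, 3, 5, 7 and 9. Groups had 4–5 mice. Day 1 value is mean body weight; later days are weight change.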

Data set [10] relates to Mus musculus. Nature of the data set: […] anticancer activity against B6D2F-1 mice bearing Lewis Lung Carcinoma measured by the average weight change(g) after day 14 at an intraperitoneal dose of 6(mg/kg). The class given is functional. Summed up:
as §1

The test system of data set [11] is Mus musculus. As to the kind of experiment: […] anticancer activity against B6D2F-1 mice bearing Lewis Lung Carcinoma measured by the average weight change(g) after day 7 at an intraperitoneal dose of 3(mg/kg). The class given is functional. The essentials: as §1
Data set [12] deals with Mus musculus. As to the kind of experiment: […] anticancer activity against B6D2F-1 mice bearing Lewis Lung Carcinoma measured by the average weight change(g) after day 7 at an intraperitoneal dose of 6(mg/kg). The class given is functional. Summed up:
as §1

For data set [13], the system named is Mus musculus. Nature of the data set: […] anticancer activity against B6D2F-1 mice bearing Sarcoma 180 measured by the average weight change(g) after day 10 at an intraperitoneal dose of 7(mg/kg). The class given is functional. Summed up:
(§3)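 Male B6D2F1 mice (8 weeks old, 20–25 g) were inoculated sc with 3×10^6 Sarcoma 180 cells on day 0. Dosing was ip, QDx5, starting on day 1. Groups were 4 control mice and 2 mice per dose. Average body weight change (g) and treated/control tumor volume were evaluated on days 7, 10 and 14.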

In data set [14] the test system is Mus musculus. Nature of the data set: […] anticancer activity against B6D2F-1 mice bearing Sarcoma 180 measured by the average weight change(g) after day 10 at an intraperitoneal dose of 5(mg/kg). The format is functional. The essentials: as §3
For data set [15], the system named is Mus musculus. As to the kind of experiment: […] anticancer activity against 5 B6D2F-1 mice bearing P388 leukemia measured by the toxicity death at an intravenous dose of 15(mg/kg). The format is organism-based. The conditions noted are these: in vivo. Summed up:
as §2

For data set [16], the system named is Mus musculus. Nature of the data set: […] anticancer activity against B6D2F-1 mice bearing Lewis Lung Carcinoma measured by the Average tumor vol after day 10 at an intraperitoneal dose of 3(mg/kg). The format is functional. Summed up: as §1
Data set [17] concerns Mus musculus. Nature of the data set: […] anticancer activity against B6D2F-1 mice bearing P388 leukemia measured by the average body weight(g) after day 1 at an intravenous dose of 10(mg/kg).

The text below walks through data of ChEMBL document CHEMBL1132156, “Synthesis and structure-activity relationships of potential anticancer agents: alkylcarbamates of 3-(9-acridinylamino)-5-hydroxymethylaniline” (J Med Chem, 1999).

Regarding `CCOC(=O)Nc1cc(CO)cc(Nc2c3ccccc3nc3ccccc23)c1`, half-maximal inhibition in data set [1] (IC50) was put at 4.4 nM. Moreover, the Average tumor volume in [2] came to 0.37; in data set [3] it was 0.68; in data set [4], 0.63; in data set [5], 0.74; in data set [6] it was 0.8; in data set [7], 0.44. The compound also came in with an Average tumor volume in data set [16] of 0.63. Moreover, the Increase in life-span in [8] came to 188%. For the same compound, the Average weight change in data set [9] is -3.7 g; in [10], -0.5 g; in data set [11], -2.3 g; in data set [12], -3 g; in [13], -0.1 g; in data set [14] it was 1 g. The same compound registered a Toxicity related death in data set [15] of 4. Also, the Body weight in [17] turned out to be 22.9 g.
